Test results from ChEMBL document CHEMBL3352584, “Novel DNA gyrase inhibiting spiropyrimidinetriones with a benzisoxazole scaffold: SAR and in vivo characterization” (J Med Chem, 2014).
≈ marks a conversion by molar mass, not a printed value.

What was measured:
Streptococcus pyogenes = test: Antimicrobial activity against Streptococcus pyogenes by broth microdilution method; type: functional
How it was run: (§1)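 Broth microdilution following CLSI guidelines. Values under 12.5 μM are averages of three or more replicates.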

Haemophilus influenzae = test: Antimicrobial activity against Haemophilus influenzae by broth microdilution method; type: functional; how it was run: as §1
Staphylococcus aureus [1] = test: Antimicrobial activity against methicillin-sensitive Staphylococcus aureus by broth microdilution method; type: functional; how it was run: as §1
[2] = Fraction unbound in human plasma at 10 uM after 16 hrs by LC-MS/MS analysis; type: ADME, cell-free
How it was run: (§2)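 Compound at 10 μM in human, rat or mouse plasma, equilibrium dialysis against buffer at 37 °C for 16 h. Buffer and plasma concentrations measured by LC-MS/MS, and the free fraction taken from their ratio.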

Escherichia coli [3] = test: Antimicrobial activity against Escherichia coli by broth microdilution method; type: functional; how it was run: as §1
Staphylococcus aureus [4] = test: Antimicrobial activity against methicillin-sensitive Staphylococcus aureus by broth microdilution method in presence of 50% human serum; type: functional
How it was run: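 CLSI broth microdilution against methicillin-sensitive S. aureus, run with 50% human serum added to the medium to reflect plasma protein binding. Values under 12.5 μM are averages of three or more replicates.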

DNA gyrase = DNA gyrase (Escherichia coli, UniProt P0AES4+P0AES6); test: Inhibition of Escherichia coli DNA gyrase using fluorescence-tagged DNA by fluorescenct polarization assay; type: protein-complex assay
How it was run: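 E. coli DNA gyrase supercoiling assay. The read-out was differential binding of a fluorescence-tagged DNA to relaxed versus supercoiled DNA, giving IC50.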

Staphylococcus aureus [5] = test: Antimicrobial activity against methicillin-resistant and quinolone-resistant Staphylococcus aureus by broth microdilution method; type: functional; how it was run: as §1
Escherichia coli [6] = test: Antimicrobial activity against tolC-deficient Escherichia coli by broth microdilution method; type: functional; how it was run: as §1
[7] = Solubility of the compound; type: physicochemical
Streptococcus pneumoniae [8] = test: Antimicrobial activity against Streptococcus pneumoniae by broth microdilution method; type: functional; how it was run: as §1
Staphylococcus aureus [9] = test: Antimicrobial activity against Staphylococcus aureus 2792 harboring wild-type GyrA and GyrB R144A mutant by broth microdilution method; type: functional
Staphylococcus aureus [10] = test: Antimicrobial activity against Staphylococcus aureus 2375 harboring GyrA S84L mutant, GyrB R144A mutant and ParC S80Y/E84G/V693M mutant and ParE N141S mutant by broth microdilution method; type: functional
Staphylococcus aureus [11] = test: Antimicrobial activity against wild-type Staphylococcus aureus 516 by broth microdilution method; type: functional; how it was run: as §1
Streptococcus pneumoniae [12] = test: Antimicrobial activity against wild-type Streptococcus pneumoniae 548 by broth microdilution method; type: functional; how it was run: as §1
Streptococcus pneumoniae [13] = test: Antimicrobial activity against Streptococcus pneumoniae 2485 harboring GyrA S81F mutant, GyrB D160E/T329A mutant and ParC S79F mutant by broth microdilution method; type: functional
Streptococcus pneumoniae [14] = test: Antimicrobial activity against Streptococcus pneumoniae 2800 harboring GyrB K143I/T172A mutant by broth microdilution method; type: functional
[15] = Bioavailability in mouse at 3 mg/kg, iv or at 10 mg/kg, po by LC-MS/MS method; type: ADME, organism-based; settings: in vivo
How it was run: (§3)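 Male mice (CD-1) or male Wistar Hannover rats, three per experiment, given a 15 min iv infusion at 3 mg/kg or oral dosing at 10 mg/kg. Vehicle was DMA:TEG:saline 40/40/20 for mice and meglumine/cyclodextrin for rats. Serial jugular blood was taken over 0–24 h, plasma analysed by LC-MS/MS, and a noncompartmental analysis used. Mean values are given.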

[16] = Fraction unbound in rat plasma at 10 uM after 16 hrs by LC-MS/MS analysis; type: ADME, cell-free; how it was run: as §2
[17] = Clearance in mouse at 3 mg/kg, iv or at 10 mg/kg, po by LC-MS/MS method; type: ADME, organism-based; settings: in vivo; how it was run: as §3
[18] = Clearance in rat at 3 mg/kg, iv or at 10 mg/kg, po by LC-MS/MS method; type: ADME, organism-based; settings: in vivo; how it was run: as §3
[19] = Fraction unbound in mouse plasma at 10 uM after 16 hrs by LC-MS/MS analysis; type: ADME, cell-free; how it was run: as §2
[20] = Bioavailability in rat at 3 mg/kg, iv or at 10 mg/kg, po by LC-MS/MS method; type: ADME, organism-based; settings: in vivo; how it was run: as §3

SMILES	MIC (Streptococcus pyogenes) [µM]	MIC (Haemophilus influenzae) [µM]	MIC (Staphylococcus aureus [1]) [µM]	fraction unbound at 16 h, 10 µM [2]	MIC (Escherichia coli [3]) [µM]	MIC (Staphylococcus aureus [4]) [µM]	IC50 (DNA gyrase) [nM]	MIC (Staphylococcus aureus [5]) [µM]	MIC (Escherichia coli [6]) [µM]	solubility [7] [µM]	MIC (Streptococcus pneumoniae [8]) [µM]	further results
Cc1noc2c(Cl)c3c(cc12)CC1(C(=O)NC(=O)NC1=O)C1C(C)OC(C)CN31 (racemic)	25 (≈ 10.5 µg/mL)	3.1 (≈ 1.3 µg/mL)	6.2 (≈ 2.6 µg/mL)	0.03	200 (≈ 83.8 µg/mL)	50	370	12 (≈ 5.03 µg/mL)	≤ 0.2	330 (≈ 138 µg/mL)	50 (≈ 20.9 µg/mL)	
CC(=O)NC[C@H]1CN(c2ccc(N3CCOCC3)c(F)c2)C(=O)O1 [LINEZOLID]	3.1 (≈ 1.05 µg/mL)	23 (≈ 7.76 µg/mL)	6.2 (≈ 2.09 µg/mL)	0.71	> 200	12	> 32000	6.2 (≈ 2.09 µg/mL)	20 (≈ 6.75 µg/mL)		3.1 (≈ 1.05 µg/mL)	
C[C@H]1COc2c(N3CCN(C)CC3)c(F)cc3c(=O)c(C(=O)O)cn1c23.C[C@H]1COc2c(N3CCN(C)CC3)c(F)cc3c(=O)c(C(=O)O)cn1c23.O [LEVOFLOXACIN]												MIC (Staphylococcus aureus [9]): 0.25 µg/mL; MIC (Staphylococcus aureus [10]): > 16 µg/mL; MIC (Staphylococcus aureus [11]): 0.13 µg/mL
CO[C@@H]1[C@@H](OC(N)=O)[C@@H](O)[C@H](Oc2ccc3c(O)c(NC(=O)c4ccc(O)c(CC=C(C)C)c4)c(=O)oc3c2C)OC1(C)C [NOVOBIOCIN]												MIC (Staphylococcus aureus [9]): 32 µg/mL (≈ 52.2 µM); MIC (Staphylococcus aureus [10]): 4.3 µg/mL (≈ 7.02 µM); MIC (Staphylococcus aureus [11]): 0.13 µg/mL (≈ 0.212 µM); MIC (Streptococcus pneumoniae [12]): 1 µg/mL (≈ 1.63 µM); MIC (Streptococcus pneumoniae [13]): 0.13 µg/mL (≈ 0.212 µM); MIC (Streptococcus pneumoniae [14]): > 16 µg/mL
C[C@@H]1CN2c3c(cc4c(Cl)noc4c3F)CC3(C(=O)NC(=O)NC3=O)[C@H]2[C@H](C)O1	6.2 (≈ 2.62 µg/mL)	25 (≈ 10.6 µg/mL)	0.39 (≈ 0.165 µg/mL)	< 0.01	25 (≈ 10.6 µg/mL)	12	210	0.78 (≈ 0.33 µg/mL)	6.2 (≈ 2.62 µg/mL)	> 1000	12 (≈ 5.07 µg/mL)	
C[C@@H]1CN2c3c(cc4c(C(F)F)noc4c3F)CC3(C(=O)NC(=O)NC3=O)[C@H]2[C@H](C)O1	1.2 (≈ 0.526 µg/mL)	0.62 (≈ 0.272 µg/mL)	0.39 (≈ 0.171 µg/mL)	0.028	25 (≈ 11 µg/mL)	3.1	480	0.39 (≈ 0.171 µg/mL)	≤ 0.2	> 1000	3.1 (≈ 1.36 µg/mL)	bioavailability [15]: 95%; fraction unbound at 16 h, 10 µM [16]: 0.043; clearance [17]: 47 mL/min/kg; clearance [18]: 1 mL/min/kg; fraction unbound at 16 h, 10 µM [19]: 0.044; bioavailability [20]: 87%
C[C@@H]1CN2c3c(cc4c(C(F)(F)F)noc4c3F)CC3(C(=O)NC(=O)NC3=O)[C@H]2[C@H](C)O1	3.1 (≈ 1.41 µg/mL)	1.6 (≈ 0.73 µg/mL)	0.78 (≈ 0.356 µg/mL)	< 0.01	25 (≈ 11.4 µg/mL)	100	610	1.6 (≈ 0.73 µg/mL)	≤ 0.2	53 (≈ 24.2 µg/mL)	12 (≈ 5.48 µg/mL)	bioavailability [15]: 63%; fraction unbound at 16 h, 10 µM [16]: 0.078; clearance [17]: 46 mL/min/kg; clearance [18]: 2.3 mL/min/kg; fraction unbound at 16 h, 10 µM [19]: 0.078; bioavailability [20]: 60%
Cc1noc2c(F)c3c(cc12)CC1(C(=O)NC(=O)NC1=O)C1C(C)CC(C)CN31 (racemic)	200 (≈ 80.1 µg/mL)	> 200	25 (≈ 10 µg/mL)	< 0.01	50 (≈ 20 µg/mL)	50	340	25 (≈ 10 µg/mL)	6.2 (≈ 2.48 µg/mL)	< 1	100 (≈ 40 µg/mL)	
Cc1noc2c(F)c3c(cc12)CC1(C(=O)NC(=O)NC1=O)[C@H]1[C@H](C)O[C@@H](C)CN31	> 200	200 (≈ 80.5 µg/mL)	> 200	0.051	> 200		26000	> 200	12 (≈ 4.83 µg/mL)	340 (≈ 137 µg/mL)	> 200	
CC1CN2c3c(cc4c(C5CC5)noc4c3F)CC3(C(=O)NC(=O)NC3=O)C2C(C)O1 (racemic)	6.2 (≈ 2.66 µg/mL)	3.1 (≈ 1.33 µg/mL)	1.6 (≈ 0.685 µg/mL)	0.052	100 (≈ 42.8 µg/mL)		340	12 (≈ 5.14 µg/mL)	≤ 0.2	29 (≈ 12.4 µg/mL)	25 (≈ 10.7 µg/mL)	
